The record followed here is ChEMBL document CHEMBL1158382 (Eur J Med Chem, 2009).

One data set concerns Mus musculus. The experiment in a line: Analgesic activity in Albino mouse assessed as inhibition of acetic acid-induced writhing at 300 umol/kg, po administered 1 hr before acetic acid challenge and measured 10 mins after acetic acid challenge. It counts as functional. The method, boiled down:
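Mice of both sexes (18–23 g) dosed orally as a suspension in 5% Arabic gum in saline; vehicle controls got an equal volume. Acetic acid 0.6% (0.1 mL/10 g) given i.p. 1 h later. Constrictions per animal counted for 20 min, starting 10 min after the injection. Value is % inhibition of constrictions versus vehicle group, mean ± SEM, N = 8–10.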
On the technique in general: An intraperitoneal irritant provokes the stretching counted in writhing tests.

In data set [1] the test system is Rattus norvegicus. The data set can be described thus: Gastrointestinal toxicity in Albino rat assessed ulcer index at 300 umol/kg, po. The conditions noted are these: in vivo.
Data set [2] concerns Rattus norvegicus. The data set can be described thus: Antiinflammatory activity in Albino rat assessed as inhibition of carrageenan-induced paw edema at 300 umol/kg, po administered 1 hr before carrageenan challenge and measured 3 hrs after carrageenan challenge. In general terms: The carrageenan paw model is a standard test of acute inflammation.
Data set [3] is described as follows: Ratio of IC50 for COX1 to IC50 for COX2.

By inhibition in vivo is commonly meant the relative decrease from the control value, in per cent. For the compound `CC1=C(CC(=O)N2CCOCC2)c2cc(F)ccc2/C1=C\c1ccc(S(C)(=O)=O)cc1`, the results for the inhibition in vivo at 300 µmol/kg with Mus musculus and with Rattus norvegicus [2] were 22% and 4%, respectively. Moreover, the UI in the data set on Rattus norvegicus [1] came to 0.

On to `Cc1ccc(Cl)c(Nc2ccccc2C(=O)O)c1Cl`, for which the Ratio IC50 in data set [3] is 0.72.

Take `CC1=C(CC(=O)N2CCSCC2)c2cc(F)ccc2/C1=C\c1ccc(S(C)(=O)=O)cc1`: the inhibition in vivo at 300 µmol/kg came to 48% in the data set on Mus musculus and 11% with Rattus norvegicus [2]. This compound also gave a UI in the data set with Rattus norvegicus [1] of 4.

For the compound `CNC(=O)CC1=C(C)/C(=C/c2ccc([S+](C)[O-])cc2)c2ccc(F)cc21` (configuration not stated), in the data set with Mus musculus, the inhibition in vivo at 300 µmol/kg is 6%.

Take `Cc1ccc(Cl)c(Nc2ccccc2C(=O)NCCOc2ccccc2)c1Cl`: the Ratio IC50 in data set [3] was found to be 440.

Take `Cc1ccc(Cl)c(Nc2ccccc2C(=O)NOCc2ccc([N+](=O)[O-])cc2)c1Cl`: the Ratio IC50 in data set [3] was 273.

As to `COC(=O)CC1=C(C)/C(=C/c2ccc(S(C)(=O)=O)cc2)c2ccc(F)cc21`, the inhibition in vivo at 300 µmol/kg in the data set on Mus musculus was determined as 21%; with Rattus norvegicus [2], 15%. The compound also gave a UI with Rattus norvegicus [1] of 0.

Regarding `CC1=C(CC(=O)N2CCCCC2)c2cc(F)ccc2/C1=C\c1ccc(S(C)(=O)=O)cc1`, the inhibition in vivo at 300 µmol/kg in the data set on Mus musculus is 36%; in the data set on Rattus norvegicus [2], 19%. In the data set with Rattus norvegicus [1], this compound showed a UI of 0.

Turning to `Cc1ccc(Cl)c(Nc2ccccc2C(=O)NCCCCl)c1Cl`, the Ratio IC50 in data set [3] was determined as 40.

`Cc1ccc(-c2cc(C(F)(F)F)nn2-c2ccc(S(N)(=O)=O)cc2)cc1` [CELECOXIB]: the values for the inhibition in vivo at 300 µmol/kg with Mus musculus and in the data set on Rattus norvegicus [2] were 56% and 35%, respectively.

Turning to `CC1=C(CC(=O)O)c2cc(F)ccc2/C1=C\c1ccc([S+](C)[O-])cc1` (configuration not stated), the inhibition in vivo at 300 µmol/kg was 49% in the data set with Mus musculus and 67% in the data set on Rattus norvegicus [2].

Turning to `CCN(CC)C(=O)CC1=C(C)/C(=C/c2ccc(S(C)(=O)=O)cc2)c2ccc(F)cc21`, the results for the inhibition in vivo at 300 µmol/kg with Mus musculus and in the data set on Rattus norvegicus [2] were 14% and 27%, respectively. In the data set with Rattus norvegicus [1], the UI is 1.

Consider `CNC(=O)CC1=C(C)/C(=C/c2ccc(S(C)(=O)=O)cc2)c2ccc(F)cc21`, for which the inhibition in vivo at 300 µmol/kg amounted to 43% in the data set with Mus musculus and 35% in the data set on Rattus norvegicus [2]. In the data set with Rattus norvegicus [1], this compound returned a UI of 0.

For the compound `COc1ccc2c(c1)c(CC(=O)Nc1cccnc1)c(C)n2C(=O)c1ccc(Cl)cc1`, in data set [3], the Ratio IC50 amounted to 1300.

As to `CCCCNC(=O)CC1=C(C)/C(=C/c2ccc(S(C)(=O)=O)cc2)c2ccc(F)cc21`, the inhibition in vivo at 300 µmol/kg in the data set with Mus musculus was determined as 35%; in the data set on Rattus norvegicus [2], 7%. Moreover, the UI in the data set on Rattus norvegicus [1] turned out to be 2.

For `CCCNC(=O)CC1=C(C)/C(=C/c2ccc(S(C)(=O)=O)cc2)c2ccc(F)cc21`, the inhibition in vivo at 300 µmol/kg turned out to be 39% in the data set on Mus musculus and 20% with Rattus norvegicus [2]. The UI in the data set with Rattus norvegicus [1] worked out at 1.4.

As for `CC1=C(CC(=O)O)c2cc(F)ccc2/C1=C\c1ccc(S(C)(=O)=O)cc1` [EXISULIND], the inhibition in vivo at 300 µmol/kg in the data set with Mus musculus turned out to be 34%; with Rattus norvegicus [2], 48%.

As to `CC1=C(CC(=O)Nc2ccccc2)c2cc(F)ccc2/C1=C\c1ccc(S(C)(=O)=O)cc1`, the figures for the inhibition in vivo at 300 µmol/kg with Mus musculus and in the data set with Rattus norvegicus [2] were 19% and 12%, respectively. The UI in the data set with Rattus norvegicus [1] stood at 0.

`CCNC(=O)CC1=C(C)/C(=C/c2ccc(S(C)(=O)=O)cc2)c2ccc(F)cc21`: the inhibition in vivo at 300 µmol/kg was found to be 59% in the data set with Mus musculus and 27% in the data set on Rattus norvegicus [2]. The compound further returned a UI with Rattus norvegicus [1] of 0.
